Measurements taken from ChEMBL document CHEMBL1145346, “Probing hot spots at protein-ligand binding sites: a fragment-based approach using biophysical methods” (J Med Chem, 2006).
The source made the active and inactive calls. The rule behind the calls is not given here.

Experiments:
[1] = biological target: T1, 2-dehydropantoate 2-reductase (Escherichia coli K-12) (UniProt P0A9J4); assay: Inhibition of Escherichia coli KPR at 1 mM
T1 sequence (whole entry): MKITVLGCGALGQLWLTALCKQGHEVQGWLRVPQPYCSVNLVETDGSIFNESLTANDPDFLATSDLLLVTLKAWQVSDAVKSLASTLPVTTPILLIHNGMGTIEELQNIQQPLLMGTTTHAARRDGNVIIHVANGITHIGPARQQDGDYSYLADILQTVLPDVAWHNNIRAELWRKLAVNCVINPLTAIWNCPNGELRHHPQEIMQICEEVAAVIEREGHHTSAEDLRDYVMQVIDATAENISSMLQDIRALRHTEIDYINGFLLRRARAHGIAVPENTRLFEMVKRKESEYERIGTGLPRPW
Method in brief: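 Single-point screen of His6-tagged E. coli KPR activity at pH 7.5-7.7. Ligand was tested at 1 mM with 20 µM NADPH, 1 mM ketopantoate and 2 nM enzyme. The result is reported as percent inhibition.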

[2] = biological target: T2, 2-dehydropantoate 2-reductase (Escherichia coli K-12, UniProt P0A9J4); assay: Inhibition of Escherichia coli KPR; format: single protein
T2 sequence (P0A9J4 whole entry): T1 sequence (whole entry)
Method in brief: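 His6-tagged E. coli KPR assayed at pH 7.5-7.7. It catalyses ketopantoate reduction with NADPH as cofactor. In the screen, ligand was tested at 1 mM with 20 µM NADPH, 1 mM ketopantoate and 2 nM enzyme. Ki was measured with five inhibitor concentrations against six NADPH concentrations, with NADPH as the varied substrate, and data were fitted to competitive or noncompetitive inhibition equations.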

[3] = biological target: T2, 2-dehydropantoate 2-reductase; assay: Binding affinity to Escherichia coli KPR; format: single protein
Method in brief: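 Isothermal titration calorimetry with His6-tagged E. coli KPR in 0.1 M HEPES/HCl, pH 7.7, at 27 °C. Data were corrected for heat of dilution and fitted to a single-site binding model. For weak ligands (Kd > 100 µM), stoichiometry was fixed at n = 1, determined from active-site titrations with NADPH or NADP+. Errors are from curve fitting for single runs, or SD across multiple experiments.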

[4] = biological target: T1, 2-dehydropantoate 2-reductase (Escherichia coli K-12); assay: Inhibition of Escherichia coli KPR at 5 mM
[5] = biological target: T1, 2-dehydropantoate 2-reductase (Escherichia coli K-12); conditions: Homo sapiens; 11 mM
[6] = biological target: T1, 2-dehydropantoate 2-reductase (Escherichia coli K-12); assay: Inhibition of Escherichia coli KPR at 20 mM
[7] = biological target: 2-dehydropantoate 2-reductase (Escherichia coli) (UniProt P0A9J4); assay: Inhibition of Escherichia coli KPR

Nc1ncnc2c1ncn2[C@@H]1O[C@H](COP(=O)(O)O)[C@@H](O)[C@H]1OP(=O)(O)O
Activity [1]: Active | Ki [2]: 240 µM | Kd [3]: 100 µM

Nc1ncnc2c1ncn2[C@@H]1O[C@H](COP(=O)(O)OP(=O)(O)OCC2OC(O)[C@H](O)[C@@H]2O)[C@@H](O)[C@H]1OP(=O)(O)O (stereo partly drawn)
Activity [1]: Active | Ki [2]: 200 µM | Kd [3]: 61 µM

NC(=O)C1=CN(C2OC(COP(=O)(O)OP(=O)(O)OC[C@H]3O[C@@H](n4cnc5c(N)ncnc54)[C@H](O)[C@@H]3O)[C@H](O)[C@@H]2O)C=CC1 (stereo partly drawn)
Kd [3]: 66 µM

Nc1nc2c(ncn2[C@@H]2O[C@H](COP(=O)(O)OP(=O)(O)O)[C@@H](O)[C@H]2O)c(=O)[nH]1
Kd [3]: 373 µM

NC(=O)c1ccc[n+]([C@@H]2O[C@H](COP(=O)([O-])O)[C@@H](O)[C@H]2O)c1
inhibition [4]: 0%

NC(=O)c1cccnc1
inhibition [5]: 0%

Nc1ncnc2c1ncn2[C@@H]1O[C@H](COP(=O)(O)OP(=O)(O)OCC2OC(O)[C@H](O)[C@@H]2O)[C@@H](O)[C@H]1O (stereo partly drawn)
inhibition [4]: 0%

Nc1ncnc2c1ncn2[C@@H]1O[C@H](COP(=O)(O)OP(=O)(O)OC[C@H]2OC(O)[C@H](O)[C@@H]2O)[C@@H](O)[C@H]1O (stereo partly drawn) [ADENOSINE DIPHOSPHATE RIBOSE]
Kd [3]: 6300 µM

Nc1ncnc2c1ncn2[C@@H]1O[C@H](COP(=O)(O)OP(=O)(O)O)[C@@H](O)[C@H]1O [ADENOSINE DIPHOSPHATE]
Activity [1]: Active | Ki [2]: 1050 µM | Kd [3]: 360 µM

Nc1ncnc2c1ncn2[C@@H]1O[C@H](COP(=O)(O)O)[C@@H](O)[C@H]1O [ADENOSINE PHOSPHATE]
Activity [1]: Active | Ki [2]: 6300 µM | Kd [3]: > 5000 µM

Nc1ncnc2c1ncn2[C@@H]1O[C@H](COP(=O)(O)OP(=O)(O)OP(=O)(O)O)[C@@H](O)[C@H]1O [ADENOSINE TRIPHOSPHATE]
Activity [1]: Active | Ki [2]: 610 µM | Kd [3]: 130 µM

Nc1nc2c(ncn2[C@@H]2O[C@H](COP(=O)(O)OP(=O)(O)OP(=O)(O)O)[C@@H](O)[C@H]2O)c(=O)[nH]1 [GUANOSINE TRIPHOSPHATE]
Kd [3]: 153 µM

NC(=O)c1ccc[n+]([C@@H]2O[C@H](COP(=O)([O-])OP(=O)(O)OC[C@H]3O[C@@H](n4cnc5c(N)ncnc54)[C@H](O)[C@@H]3O)[C@@H](O)[C@H]2O)c1 [NADIDE]
inhibition [6]: 10% | Kd [3]: 6900 µM

NC(=O)c1ccc[n+]([C@@H]2O[C@H](COP(=O)([O-])OP(=O)(O)OC[C@H]3O[C@@H](n4cnc5c(N)ncnc54)[C@H](OP(=O)(O)O)[C@@H]3O)[C@@H](O)[C@H]2O)c1 [NICOTINAMIDE ADENINE DINUCLEOTIDE PHOSPHATE]
Kd [3]: 5.8 µM

O=P(O)(O)O [PHOSPHORIC ACID]
Ki [2]: 27000 µM

NC(=O)c1ccc[n+]([C@@H]2O[C@H](COP(=O)([O-])OP(=O)(O)OC[C@H]3O[C@@H](n4cnc5c(N)ncnc54)[C@H](OP(=O)(O)O)[C@@H]3O)[C@@H](O)[C@H]2O)c1 [SODIUM beta-NICOTINAMIDE ADENINE DINUCLEOTIDE PHOSPHATE]
Kd [3]: 0.26 µM

B1: 2-dehydropantoate 2-reductase (Escherichia coli K-12), P0A9J4 (protein)
chain: T1 sequence (whole entry)
Km [7]: 750 µM
